Measurements published in ChEMBL document CHEMBL4376860, “Discovery of Novel Dual Poly(ADP-ribose)polymerase and Phosphoinositide 3-Kinase Inhibitors as a Promising Strategy for Cancer Therapy” (J Med Chem, 2020).
Active and inactive are the calls of the source. The rule behind the calls is not given here.

How the values were obtained:
MDA-MB-231 = experiment: Antiproliferative activity against human MDA-MB-231 cells measured after 7 days by Celltiter-glo assay; assay type: functional, cell-based; conditions: MDA-MB-231, 168 h
How it was run: (§1)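 Cells maintained in RPMI1640 with 10% FBS at 37 °C, 5% CO2. Seeded the day before dosing, grown 12 h, then exposed to graded compound concentrations for 7 days. CellTiter-Glo reagent added, 10 min at room temperature, luminescence read. Inhibition % = (1-(RLU compound - RLU blank)/(RLU DMSO - RLU blank))×100. IC50 from nonlinear regression, normalized dose-response fit.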

BXPC-3 = experiment: Antiproliferative activity against human BxPC3 cells measured after 7 days by Celltiter-glo assay; assay type: functional, cell-based; conditions: BXPC-3, 168 h; how it was run: as §1
MDA-MB-468 [1] = experiment: Antiproliferative activity against human MDA-MB-468 cells measured after 7 days by Celltiter-glo assay; assay type: functional, cell-based; conditions: MDA-MB-468, 168 h; how it was run: as §1
MDA-MB-468 [2] = experiment: Induction of apoptosis in human MDA-MB-468 cells assessed as viable cells at 2 uM measured after 72 hrs by Annexin V-FITC/propidium iodide staining based flow cytometry (reference value: 95.2%); assay type: functional
MDA-MB-468 [3] = conditions: Homo sapiens, 2 uM
MDA-MB-468 [4] = conditions: Homo sapiens, 2 uM; remark: listed apart in the source
MDA-MB-468 [5] = conditions: Homo sapiens, 2 uM; remark: listed apart in the source
Jurkat = experiment: Antiproliferative activity against human Jurkat cells measured after 7 days by Celltiter-glo assay; assay type: functional, cell-based; conditions: 168 h; how it was run: as §1
DU-145 = experiment: Antiproliferative activity against human DU145 cells measured after 7 days by Celltiter-glo assay; assay type: functional, cell-based; conditions: DU-145, 168 h; how it was run: as §1
Ramos = experiment: Antiproliferative activity against human Ramos cells measured after 7 days by Celltiter-glo assay; assay type: functional, cell-based; conditions: 168 h; how it was run: as §1
A549 = experiment: Antiproliferative activity against human A549 cells measured after 7 days by Celltiter-glo assay; assay type: functional, cell-based; conditions: A549, 168 h; how it was run: as §1
HCC1937 = experiment: Antiproliferative activity against human HCC1937 cells measured after 7 days by Celltiter-glo assay; assay type: functional, cell-based; conditions: HCC1937, 168 h; how it was run: as §1
HCT-116 = experiment: Antiproliferative activity against human HCT116 cells measured after 7 days by Celltiter-glo assay; assay type: functional, cell-based; conditions: HCT-116, 168 h; how it was run: as §1
A2780 = experiment: Antiproliferative activity against human A2780 cells measured after 7 days by Celltiter-glo assay; assay type: functional, cell-based; conditions: A2780, 168 h; how it was run: as §1
MDA-MB-468 [6] = experiment: Induction of DNA damage in human MDA-MB-468 cells at 2 uM measured after 72 hrs by comet assay; assay type: functional, cell-based
How it was run: (§2)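 MDA-MB-468 cells treated for 72 h, harvested and run in a neutral comet assay. Ethidium bromide staining after electrophoresis. About 200 cell images per group analysed with CASP. DNA damage scored as tail intensity (percentage DNA in tail) and olive tail moment. Mean ± SD of three independent experiments.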

CAKI-1 = experiment: Antiproliferative activity against human CAKI-1 cells measured after 7 days by Celltiter-glo assay; assay type: functional, cell-based; conditions: CAKI-1, 168 h; how it was run: as §1
SW-620 = experiment: Antiproliferative activity against human SW620 cells measured after 7 days by Celltiter-glo assay; assay type: functional, cell-based; conditions: SW-620, 168 h; how it was run: as §1
Homo sapiens = species on record: Homo sapiens; experiment: Selectivity ratio of IC50 for recombinant human PARP1 to IC50 for PI3Kalpha (unknown origin)
[7] = target: Poly [ADP-ribose] polymerase 1 (Homo sapiens, UniProt P09874); experiment: Inhibition of recombinant human PARP1 using histone as substrate after 1 hr in presence of biotinylated NAD+ by ELISA
Poly [ADP-ribose] polymerase 1, sequence (P09874 whole entry, canonical isoform): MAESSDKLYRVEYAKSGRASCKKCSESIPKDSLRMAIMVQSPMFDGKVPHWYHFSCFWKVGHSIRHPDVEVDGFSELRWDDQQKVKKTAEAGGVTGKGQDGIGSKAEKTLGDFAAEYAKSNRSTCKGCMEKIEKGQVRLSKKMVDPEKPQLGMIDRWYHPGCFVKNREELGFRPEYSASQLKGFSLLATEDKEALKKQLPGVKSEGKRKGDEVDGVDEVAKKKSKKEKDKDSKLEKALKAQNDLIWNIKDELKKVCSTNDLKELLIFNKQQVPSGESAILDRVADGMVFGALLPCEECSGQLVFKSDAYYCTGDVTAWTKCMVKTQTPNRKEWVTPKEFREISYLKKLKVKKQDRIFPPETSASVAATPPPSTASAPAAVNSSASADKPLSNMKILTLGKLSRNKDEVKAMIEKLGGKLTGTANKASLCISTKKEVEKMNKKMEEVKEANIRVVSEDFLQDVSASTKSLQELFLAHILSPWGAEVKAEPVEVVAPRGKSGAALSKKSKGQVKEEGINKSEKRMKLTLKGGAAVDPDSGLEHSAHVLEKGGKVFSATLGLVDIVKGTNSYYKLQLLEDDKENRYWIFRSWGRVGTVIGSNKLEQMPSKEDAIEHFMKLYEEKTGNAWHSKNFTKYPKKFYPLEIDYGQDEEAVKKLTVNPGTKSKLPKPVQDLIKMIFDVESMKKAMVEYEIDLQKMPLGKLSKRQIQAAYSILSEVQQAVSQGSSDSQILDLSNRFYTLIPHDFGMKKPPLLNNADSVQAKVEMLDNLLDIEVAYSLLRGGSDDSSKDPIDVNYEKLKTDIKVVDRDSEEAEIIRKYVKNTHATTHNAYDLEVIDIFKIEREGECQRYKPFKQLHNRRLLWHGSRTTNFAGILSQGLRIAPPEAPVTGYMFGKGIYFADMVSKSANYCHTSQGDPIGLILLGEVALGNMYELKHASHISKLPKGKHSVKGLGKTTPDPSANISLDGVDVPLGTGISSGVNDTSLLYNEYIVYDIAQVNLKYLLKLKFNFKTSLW

[8] = target: Phosphatidylinositol 4,5-bisphosphate 3-kinase catalytic subunit alpha isoform (Homo sapiens, UniProt P42336); experiment: Inhibition of PI3Kalpha (unknown origin) using PIP2 as substrate measured after 1 hr by ADP-glo plus luminescence assay
Phosphatidylinositol 4,5-bisphosphate 3-kinase catalytic subunit alpha isoform, sequence (P42336 whole entry, canonical isoform): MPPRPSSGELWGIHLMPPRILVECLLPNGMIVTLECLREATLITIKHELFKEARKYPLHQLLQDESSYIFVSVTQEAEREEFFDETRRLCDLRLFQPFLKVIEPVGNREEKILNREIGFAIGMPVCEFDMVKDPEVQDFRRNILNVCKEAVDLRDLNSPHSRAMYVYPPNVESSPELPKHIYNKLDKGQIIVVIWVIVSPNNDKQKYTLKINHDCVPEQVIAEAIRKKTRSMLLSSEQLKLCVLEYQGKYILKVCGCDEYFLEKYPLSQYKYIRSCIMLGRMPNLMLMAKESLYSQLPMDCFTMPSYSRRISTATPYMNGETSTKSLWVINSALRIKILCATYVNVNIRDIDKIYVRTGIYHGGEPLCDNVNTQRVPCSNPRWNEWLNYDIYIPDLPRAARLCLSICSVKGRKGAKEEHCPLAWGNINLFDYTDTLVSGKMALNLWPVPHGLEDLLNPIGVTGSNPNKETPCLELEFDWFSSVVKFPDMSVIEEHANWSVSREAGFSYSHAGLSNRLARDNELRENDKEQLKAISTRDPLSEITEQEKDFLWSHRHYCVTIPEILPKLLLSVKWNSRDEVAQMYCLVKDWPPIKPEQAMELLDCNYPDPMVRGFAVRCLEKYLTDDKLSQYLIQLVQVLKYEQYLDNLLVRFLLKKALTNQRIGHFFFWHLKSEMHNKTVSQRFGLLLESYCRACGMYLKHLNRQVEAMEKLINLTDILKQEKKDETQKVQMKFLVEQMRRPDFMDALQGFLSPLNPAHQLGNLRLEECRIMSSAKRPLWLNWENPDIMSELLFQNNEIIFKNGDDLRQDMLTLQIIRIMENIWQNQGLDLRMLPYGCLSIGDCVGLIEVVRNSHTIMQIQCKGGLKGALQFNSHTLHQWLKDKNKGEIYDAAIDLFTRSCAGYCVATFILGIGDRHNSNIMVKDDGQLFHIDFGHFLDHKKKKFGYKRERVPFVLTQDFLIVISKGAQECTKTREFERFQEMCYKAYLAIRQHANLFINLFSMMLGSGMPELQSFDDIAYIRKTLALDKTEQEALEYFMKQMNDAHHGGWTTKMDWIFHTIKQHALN

MDA-MB-468 [9] = experiment: Induction of DNA damage in human MDA-MB-468 cells at 1 uM measured after 72 hrs by comet assay; assay type: functional, cell-based; how it was run: as §2
MDA-MB-468 [10] = experiment: Inhibition of PI3K in human MDA-MB-468 cells assessed as reduction in AKT phosphorylation at S473 residue at 1 uM measured after 6 to 72 hrs by Western blot analysis; assay type: cell-based
How it was run: (§3)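 MDA-MB-468 cells seeded overnight, then exposed for 6 h; control medium contained 1‰ DMSO. Lysates run on 8–12% SDS-PAGE and transferred to PVDF. Blots blocked in 5% BSA/TBST and probed for pAKT-Ser473/total AKT or pS6-Ser240/total S6, with β-actin as loading control. HRP secondary with ECL detection; bands quantified by densitometry. Three independent experiments.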

MDA-MB-468 [11] = experiment: Induction of apoptosis in human MDA-MB-468 cells assessed as viable cells at 1 uM measured after 72 hrs by Annexin V-FITC/propidium iodide staining based flow cytometry (reference value: 95.2%); assay type: functional; conditions: MDA-MB-468, 72 h, read-out: Activity
MDA-MB-468 [12] = experiment: Induction of apoptosis in human MDA-MB-468 cells assessed as increase in cleaved PARP level at 1 uM […] by Western blot analysis; assay type: functional, cell-based
MDA-MB-468 [13] = experiment: Inhibition of PI3K in human MDA-MB-468 cells assessed as increase in gammaH2AX foci formation at 1 uM measured after 72 hrs by DAPI staining based immunofluorescence microscopic analysis; assay type: cell-based
How it was run: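 MDA-MB-468 cells on coverslips given drugs for 72 h. Fixed in 3% formaldehyde, permeabilized with 0.1% Triton X-100, blocked in 10% FBS/PBS, then rabbit anti-γH2AX (Ser139) overnight at 4 °C. Secondary antibody and DAPI stain followed. About 200 cells scored for foci; a cell was positive with more than 5 foci. Three independent experiments.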

MDA-MB-468 [14] = experiment: Inhibition of PI3K in human MDA-MB-468 cells assessed as reduction in BRCA2 mRNA level at 1 uM by Trizol reagent-based RT-PCR analysis; assay type: cell-based
How it was run: (§4)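 Total RNA from treated MDA-MB-468 cells extracted with TRIzol. BRCA1 or BRCA2 mRNA quantified by real-time PCR with GAPDH as internal control. Results given as fold change relative to the internal control. Mean ± SD of three independent experiments.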

MDA-MB-468 [15] = experiment: Induction of apoptosis in human MDA-MB-468 cells assessed as necrotic cells at 1 uM measured after 72 hrs by Annexin V-FITC/propidium iodide staining based flow cytometry (reference value: 0.13%); assay type: functional
MDA-MB-468 [16] = experiment: Antitumor activity against human MDA-MB-468 cells xenografted in BALB/c mouse assessed as tumor growth inhibition at 50 mg/kg, ip administered every 2 days for 34 days and measured at 2 days interval during compound dosing relative to control; assay type: functional; conditions: MDA-MB-468, ip, read-out: TGI
MDA-MB-468 [17] = experiment: Inhibition of PI3K in human MDA-MB-468 cells assessed as reduction in pS6 phosphorylation at S240 residue at 1 uM measured after 6 to 72 hrs by Western blot analysis; assay type: cell-based; how it was run: as §3
MDA-MB-468 [18] = experiment: Induction of apoptosis in human MDA-MB-468 cells assessed as late apoptotic cells at 1 uM measured after 72 hrs by Annexin V-FITC/propidium iodide staining based flow cytometry (reference value: 0.78%); assay type: functional
MDA-MB-468 [19] = experiment: Inhibition of PI3K in human MDA-MB-468 cells assessed as reduction in RAD51 foci formation at 1 uM measured after 72 hrs by DAPI staining based immunofluorescence microscopic analysis; assay type: cell-based
How it was run: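 RAD51 foci in MDA-MB-468 cells on coverslips after 72 h drug exposure. Cells fixed (3% formaldehyde), permeabilized (0.1% Triton X-100), blocked in 10% FBS/PBS, incubated overnight at 4 °C with rabbit anti-RAD51 polyclonal, then secondary antibody plus DAPI. Foci and percent positive cells (>5 foci per cell) counted from about 200 cells. Mean ± SD of three independent experiments.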

MDA-MB-468 [20] = experiment: Inhibition of PI3K in human MDA-MB-468 cells assessed as reduction in BRCA1 mRNA level at 1 uM by Trizol reagent-based RT-PCR analysis; assay type: cell-based; how it was run: as §4
MDA-MB-468 [21] = experiment: Induction of apoptosis in human MDA-MB-468 cells assessed as early apoptotic cells at 1 uM measured after 72 hrs by Annexin V-FITC/propidium iodide staining based flow cytometry (reference value: 3.88%); assay type: functional
[22] = Toxicity in BALB/c mouse xenografted with human MDA-MB-468 cells assessed as mortality at 50 mg/kg, ip administered every 2 days for 34 days; assay type: organism-based; conditions: in vivo
How it was run: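 Nude mice bearing subcutaneous right-flank MDA-MB-468 tumours (2 × 10^6 exponential-phase cells implanted). Randomised at about 100 mm³ tumour volume; 6 mice per group. Dosed ip every 2 days for 34 days. Vehicle controls received PBS with 5% DMSO. Body weight and tumour size recorded every 2 days; tumour volume calculated as ab²/2 from caliper diameters.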

MDA-MB-468 [23] = experiment: Activation of ERK in human MDA-MB-468 cells assessed as increase in ERK autophosphorylation at T202 residue at 1 uM measured after 6 to 72 hrs by Western blot analysis; assay type: cell-based
How it was run: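 MDA-MB-468 cells seeded in six-well plates, incubated overnight, then treated for 6 h, with 1‰ (v/v) DMSO medium as control. Lysates cleared at 4 °C, protein quantified by BCA, resolved by 8-12% SDS-PAGE and transferred to PVDF. Membranes blocked in 5% BSA/TBST, probed with primary antibodies (pERK-Thr202, total ERK, cleaved PARP, β-actin) and HRP secondary. ECL detection, band densitometry.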

## O=C(c1cc(Cc2n[nH]c(=O)c3ccccc23)ccc1F)N1CCN(C(=O)C2CC2)CC1 [OLAPARIB]
MDA-MB-231
  IC50: 18.2 µM
BXPC-3
  IC50: 11.7 µM
MDA-MB-468 [1]
  IC50: 13.8 µM
MDA-MB-468 [2]
  Activity: 91.5%
MDA-MB-468 [3]
  inhibition: Active
MDA-MB-468 [4]
  inhibition: Active
MDA-MB-468 [5]
  inhibition: Active
Jurkat
  IC50: 1.7 µM
DU-145
  IC50: 6.31 µM
Ramos
  IC50: 3.98 µM
A549
  IC50: 5.37 µM
HCC1937
  IC50: 4.57 µM
HCT-116
  IC50: 3.02 µM
A2780
  IC50: 0.741 µM
MDA-MB-468 [6]
  Activity: Active
CAKI-1
  IC50: 7.08 µM
SW-620
  IC50: 10.2 µM

## Nc1ncc(-c2nc(N3CCOCC3)nc(N3CCN(C(=O)c4cc(Cc5n[nH]c(=O)c6ccccc56)ccc4F)CC3)n2)cn1
Homo sapiens
  Ratio IC50: 120
[7]
  IC50: 0.000832 µM
[8]
  IC50: 0.0912 µM

## Nc1ncc(-c2nc3c(c(N4CCOCC4)n2)CCN(C(=O)c2cc(Cc4n[nH]c(=O)c5ccccc45)ccc2F)C3)cn1
MDA-MB-468 [9]
  Activity: Active
MDA-MB-468 [10]
  inhibition: Active
MDA-MB-468 [11]
  viability at 1 µM: 65.9%
MDA-MB-231
  IC50: 3.55 µM
MDA-MB-468 [1]
  IC50: 2.57 µM
MDA-MB-468 [12]
  Activity: Active
MDA-MB-468 [13]
  inhibition: Active
MDA-MB-468 [14]
  inhibition: Active
MDA-MB-468 [15]
  Activity: 1.15%
MDA-MB-468 [16]
  inhibition in vivo at 50 mg/kg: 52.7%
HCC1937
  IC50: 3.47 µM
HCT-116
  IC50: 1.58 µM
MDA-MB-468 [17]
  inhibition: Active
MDA-MB-468 [18]
  Activity: 19.4%
MDA-MB-468 [19]
  inhibition: Active
[7]
  IC50: 0.00257 µM
[8]
  IC50: 0.00479 µM
MDA-MB-468 [20]
  inhibition: Active
MDA-MB-468 [21]
  Activity: 14.6%
[22]
  Activity: Non-Toxic
MDA-MB-468 [23]
  Activity: Active
